Test results: ChEMBL document CHEMBL1155242, “Radiolabeled 5-iodo-3'-O-(17beta-succinyl-5alpha-androstan-3-one)-2'-deoxyuridine and its 5'-monophosphate for imaging and therapy of androgen receptor-positive cancers: synthesis and biological evaluation” (J Med Chem, 2009)
The source made the active and inactive calls. The calls are words filed in the database; no cut-off is given here.

How the values were obtained:
[1] = Stability in rabbit serum assessed as intact compound remaining at 10 to 20 uCi/mL after 60 mins by size-exclusion HPLC analysis; type: ADME, cell-free, Oryctolagus cuniculus; conditions: read-out: Stability
Outline: (§1)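 Radioiodinated compound incubated 60 min with human, rabbit or mouse serum, or with purified human SHBG. Aliquots analysed on a TSK3000 size-exclusion column: 0.1 M potassium phosphate/0.1 M Na2SO4 (1:1, pH 6.8) for 20 min, then 0–40% CH3CN over 20 min, held 30 min, 0.7 mL/min. Protein-bound versus free radioactivity read from the peaks.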

[2] = Stability in human serum assessed as intact compound remaining at 10 to 20 uCi/mL after 60 mins by reversed phase HPLC analysis; type: ADME, cell-free; conditions: read-out: Stability
Outline: (§2)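 After 60 min incubation in human, rabbit or mouse serum, incubation mixtures were extracted. Extracts were run on C18 reverse-phase HPLC with H2O/CH3CN, both with 0.07% TFA: 100% aqueous for 10 min, then 0–95% CH3CN over 30 min, held 20 min. Intact radioactive compound was distinguished from degradation product against nonradioactive reference standards.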

[3] = target: T1, Albumin (Mus musculus, UniProt P07724); test: Binding affinity to mouse serum albumin at 10 to 20 uCi/mL after 60 mins by size-exclusion HPLC analysis; type: ADME; conditions: isolated protein, 1 h; outline: as §1
T1 sequence (P07724 whole entry): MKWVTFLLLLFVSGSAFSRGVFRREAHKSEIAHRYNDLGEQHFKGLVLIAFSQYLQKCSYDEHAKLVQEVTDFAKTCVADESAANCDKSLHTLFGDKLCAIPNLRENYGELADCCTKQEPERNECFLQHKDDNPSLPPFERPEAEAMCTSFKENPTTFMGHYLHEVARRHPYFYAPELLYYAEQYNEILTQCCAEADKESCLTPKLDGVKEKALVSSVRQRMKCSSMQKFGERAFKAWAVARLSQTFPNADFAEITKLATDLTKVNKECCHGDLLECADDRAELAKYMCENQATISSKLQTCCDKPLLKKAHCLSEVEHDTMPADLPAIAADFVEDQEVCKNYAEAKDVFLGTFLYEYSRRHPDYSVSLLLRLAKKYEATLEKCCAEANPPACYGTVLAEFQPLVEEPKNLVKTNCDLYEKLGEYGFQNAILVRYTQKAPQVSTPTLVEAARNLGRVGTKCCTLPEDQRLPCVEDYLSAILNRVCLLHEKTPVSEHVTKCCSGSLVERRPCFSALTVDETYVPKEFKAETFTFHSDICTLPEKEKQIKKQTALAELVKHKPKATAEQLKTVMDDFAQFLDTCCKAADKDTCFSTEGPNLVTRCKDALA

[4] = target: Albumin (Homo sapiens, UniProt P02768); test: Binding affinity to human serum albumin at 10 to 20 uCi/mL after 60 mins by size-exclusion HPLC analysis; type: ADME; conditions: isolated protein, 1 h; outline: as §1
Chain of Albumin (Homo sapiens, UniProt P02768) (P02768 whole entry): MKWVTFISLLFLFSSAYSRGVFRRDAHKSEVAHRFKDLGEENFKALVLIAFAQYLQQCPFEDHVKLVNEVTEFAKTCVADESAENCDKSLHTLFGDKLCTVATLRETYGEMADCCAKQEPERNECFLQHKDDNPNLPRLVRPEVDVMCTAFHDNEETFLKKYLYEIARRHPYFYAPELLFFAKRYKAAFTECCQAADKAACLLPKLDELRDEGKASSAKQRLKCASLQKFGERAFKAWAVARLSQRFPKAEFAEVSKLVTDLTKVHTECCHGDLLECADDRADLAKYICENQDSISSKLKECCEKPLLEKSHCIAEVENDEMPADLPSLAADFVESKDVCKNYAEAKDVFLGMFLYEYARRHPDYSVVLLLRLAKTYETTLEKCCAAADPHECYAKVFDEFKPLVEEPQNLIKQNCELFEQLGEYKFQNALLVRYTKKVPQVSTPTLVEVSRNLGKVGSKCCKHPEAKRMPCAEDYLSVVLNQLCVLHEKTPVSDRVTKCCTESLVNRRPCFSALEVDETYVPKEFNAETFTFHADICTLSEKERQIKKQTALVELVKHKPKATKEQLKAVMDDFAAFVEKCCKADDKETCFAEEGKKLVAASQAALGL

[5] = target: Albumin (Oryctolagus cuniculus, UniProt P49065); test: Binding affinity to rabbit serum albumin at 10 to 20 uCi/mL after 60 mins by size-exclusion HPLC analysis; type: ADME; conditions: isolated protein, 1 h; outline: as §1
Chain of Albumin (Oryctolagus cuniculus, UniProt P49065) (P49065 whole entry): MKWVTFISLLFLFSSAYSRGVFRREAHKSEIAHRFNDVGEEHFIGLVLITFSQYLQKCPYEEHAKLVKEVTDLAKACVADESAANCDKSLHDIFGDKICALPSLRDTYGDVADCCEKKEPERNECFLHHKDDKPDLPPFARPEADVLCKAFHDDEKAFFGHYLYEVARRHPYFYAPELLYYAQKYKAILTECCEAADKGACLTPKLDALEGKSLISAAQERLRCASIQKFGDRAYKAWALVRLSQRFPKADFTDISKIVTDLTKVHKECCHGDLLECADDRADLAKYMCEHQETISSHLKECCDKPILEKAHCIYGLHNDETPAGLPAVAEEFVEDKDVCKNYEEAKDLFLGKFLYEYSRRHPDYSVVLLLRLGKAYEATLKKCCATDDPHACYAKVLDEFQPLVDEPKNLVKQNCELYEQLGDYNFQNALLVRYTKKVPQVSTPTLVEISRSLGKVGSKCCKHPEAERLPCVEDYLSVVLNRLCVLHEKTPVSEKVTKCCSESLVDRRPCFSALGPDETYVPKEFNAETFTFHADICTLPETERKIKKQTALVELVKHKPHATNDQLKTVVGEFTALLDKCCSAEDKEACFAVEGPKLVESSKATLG

[6] = target: T2, Sex hormone-binding globulin (Homo sapiens, UniProt P04278); test: Binding affinity to human sex hormone binding globulin at 10 to 20 uCi up to 6 hrs by reversed phase HPLC analysis; type: ADME
T2 sequence (P04278 whole entry): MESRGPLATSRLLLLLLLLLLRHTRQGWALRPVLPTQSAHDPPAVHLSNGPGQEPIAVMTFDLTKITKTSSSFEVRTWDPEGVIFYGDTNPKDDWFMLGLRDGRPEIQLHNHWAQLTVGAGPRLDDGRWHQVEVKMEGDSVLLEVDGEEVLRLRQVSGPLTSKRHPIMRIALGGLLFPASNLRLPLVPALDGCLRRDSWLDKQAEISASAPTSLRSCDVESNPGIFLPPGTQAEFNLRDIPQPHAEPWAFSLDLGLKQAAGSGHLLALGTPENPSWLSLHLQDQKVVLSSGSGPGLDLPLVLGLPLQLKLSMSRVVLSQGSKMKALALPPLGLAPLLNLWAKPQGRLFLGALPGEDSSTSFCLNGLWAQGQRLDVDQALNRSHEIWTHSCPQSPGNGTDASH

[7] = target: T1, Albumin; test: Binding affinity to mouse serum albumin at 10 to 20 uCi/mL after 60 mins by reversed phase HPLC analysis; type: ADME; conditions: isolated protein, 1 h
[8] = Stability in human serum assessed as intact compound remaining at 10 to 20 uCi/mL after 60 mins by size-exclusion HPLC analysis; type: ADME, cell-free; conditions: read-out: Stability; outline: as §1
[9] = target: T2, Sex hormone-binding globulin; test: Binding affinity to human sex hormone binding globulin at 10 to 20 uCi up to 6 hrs by size-exclusion HPLC analysis; type: ADME
[10] = Stability in rabbit serum assessed as intact compound remaining at 10 to 20 uCi/mL after 60 mins by reversed phase HPLC analysis; type: ADME, cell-free, Oryctolagus cuniculus; conditions: read-out: Stability; outline: as §2
[11] = Stability in human OVCAR-3 cells expressing androgen receptor assessed as half life at 0.01 to 5 uCi/mL by silica gel instant thin layer chromatography; type: ADME, cell-based
[12] = Stability in human OVCAR-3 cells expressing androgen receptor assessed as assessed as compound degradation at 0.01 to 5 uCi/mL up to 24 hrs by silica gel instant thin layer chromatography; type: ADME, cell-based; conditions: read-out: Activity
[13] = Stability in mouse serum assessed as intact compound remaining at 10 to 20 uCi/mL after 60 mins by reversed phase HPLC analysis; type: ADME, cell-free; conditions: read-out: Stability; outline: as §2
[14] = Stability in mouse serum assessed as intact compound remaining at 10 to 20 uCi/mL after 60 mins by size-exclusion HPLC analysis; type: ADME, cell-free; conditions: read-out: Stability; outline: as §1
[15] = tested on: OVCAR-3; test: Antitumor activity against human OVCAR-3 cells xenografted in athymic NCr mouse administered 12 days after tumor implantation at a escalating dose of 5 uCi, ip of day 1, 20 uCi, ip on day 2, 15 uCi, ip on day 3 measured 5 weeks after implantation; type: functional, organism-based; conditions: tested as the 125I-labelled form
[16] = tested on: OVCAR-3; test: Antitumor activity against human OVCAR-3 cells xenografted in athymic NCr mouse at 14 uCi, ip administered 12 days after tumor implantation as single dose measured 5 weeks after implantation; type: functional, organism-based; conditions: tested as the 125I-labelled form
Outline: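 Athymic NCr-nu/nu female mice bearing ip OVCAR-3 implants; compound given ip either as one 14 μCi/mouse dose or as three escalating daily doses of 5, 10 and 15 μCi/mouse (total 30 μCi); tumor response assessed at necropsy.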

| Structure (SMILES) | remaining at 1 h [1] [%] | remaining at 1 h [2] [%] | Activity [3] | Activity [4] | Activity [5] | Activity [6] | Activity [7] | remaining at 1 h [8] [%] | Activity [9] | remaining at 1 h [10] [%] | half-life [11] [h] | metabolised at 24 h [12] [%] | remaining at 1 h [13] [%] | remaining at 1 h [14] [%] | Activity [15] | Activity [16] |
| --- | --- | --- | --- | --- | --- | --- | --- | --- | --- | --- | --- | --- | --- | --- | --- | --- |
| O=c1[nH]c(=O)n([C@H]2C[C@H](O)[C@@H](COP(=O)(O)O)O2)cc1[125I] | 30 | 30 | Not Active | Not Active | Not Active | Not Active | Not Active | 30 | Not Active | 30 | – | – | – | – | – | – |
| C[C@]12CCC(=O)C[C@@H]1CC[C@@H]1[C@@H]2CC[C@]2(C)[C@@H](OC(=O)CCC(=O)O[C@H]3C[C@H](n4cc([123I])c(=O)[nH]c4=O)O[C@@H]3CO)CC[C@@H]12 | – | – | – | – | – | – | – | – | – | – | 13.2 | > 70 | – | – | – | – |
| CCOC(=O)CCC(=O)O[C@H]1C[C@H](n2cc([125I])c(=O)[nH]c2=O)O[C@@H]1CO | < 2 | > 90 | Not Active | Not Active | Not Active | Not Active | Not Active | > 90 | Not Active | < 2 | – | – | < 2 | < 2 | – | – |
| C[C@]12CCC(=O)C[C@@H]1CC[C@@H]1[C@@H]2CC[C@]2(C)[C@@H](OC(=O)CCC(=O)O[C@H]3C[C@H](n4cc(I)c(=O)[nH]c4=O)O[C@@H]3CO)CC[C@@H]12 | – | – | – | – | – | – | – | – | – | – | – | – | – | – | inactive | inactive |
